Columns and labels:
[1] = Single-dose study: serum pharmacokinetics of efpeglenatide; type: in vivo, human; details: T2D patients, serum ELISA; for tmax: median (min–max)
Procedure, shortened: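 Single s.c. dose (2–100 μg/kg) in T2D patients. Serum concentration–time data were used to derive tmax, terminal t1/2, observed Cmax, AUC(0–last) and AUC(0–inf). Values are geometric mean (%CV of arithmetic mean); tmax is median (min, max). Dose proportionality was explored on log-transformed Cmax and AUC. The PK set comprised dosed patients with sufficient concentration data.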

[2] = Repeated-dose study: serum pharmacokinetics of efpeglenatide; type: in vivo, human; details: mean (SD); for Accumulation ratio: AUC0–τ last dose / AUC0–τ first dose; for PTR (peak‐to‐trough ratio): Cmax/Cmin
Procedure, shortened: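 T2D patients on metformin received s.c. doses weekly (168 h interval, eight injections) or monthly (672 h interval, three injections). PK set, grouped by the most recent treatment received. Accumulation ratio was AUC0–τ of the last dose over AUC0–τ of the first dose. Peak-to-trough ratio was Cmax/Cmin. t1/2 was the terminal elimination half-life.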

patients with T2D [3] = test: Single-dose study: pharmacodynamics; type: in vivo, human; details: single dose 2–8 μg/kg
Procedure, shortened: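 Pharmacodynamics were assessed from 24-hour glucose profiles, including fasting and postprandial plasma glucose, reported as absolute change from baseline. The PD set comprised all treated patients.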

patients with T2D [4] = test: Repeated-dose study: pharmacodynamics/efficacy; type: in vivo, human
Procedure, shortened: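 Multiple-ascending-dose trial in adults with T2D on stable metformin: s.c. doses weekly (1, 2, 4 mg; 8 weeks) or monthly (8, 12, 16 mg; 9 weeks), placebo 3:1, no titration. Primary endpoint was HbA1c change from baseline to […]. Full analysis set by randomized treatment. LS means came from ANCOVA with cohort as main effect and baseline as covariate. Each dose was tested against placebo within its regimen, two-sided at 5%, unadjusted.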

patients with T2D [5] = test: Single-dose study: safety and tolerability; type: in vivo, human
Procedure, shortened: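 Single ascending s.c. doses of 2–100 μg/kg or placebo (5:1) were given to T2D patients after a 14-day washout of glucose-lowering drugs. Safety assessments covered AE recording, vital signs, 12-lead ECG, clinical laboratory measures and physical examination. The safety set included all patients receiving any study drug.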

patients with T2D [6] = test: Repeated-dose study: safety and tolerability; type: in vivo, human
Procedure, shortened: (§1)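 Adults aged 18–65 with T2D on stable metformin for ≥3 months, HbA1c 7–10%. Randomized 3:1 to s.c. test compound or placebo with no titration, in six cohorts of 12. Doses were 1, 2 or 4 mg weekly for 8 weeks, or 8, 12 or 16 mg monthly for 9 weeks; follow-up to week 13. Assessments covered AEs, vital signs, 12-lead ECG, clinical laboratory measures, immunogenicity and physical examination. Analysed in the safety set by treatment actually received.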

[7] = tested on: anti-efpeglenatide antibodies; test: Single-dose study: immunogenicity, bridging ELISA; type: in vivo, human; details: serum, pre-dose, days 28 and 49, follow-up
Procedure, shortened: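 First-in-patient dose escalation in eight cohorts of six T2D patients: single s.c. injection of 2–100 μg/kg test compound or placebo (5:1). Patients were 18–75 years, BMI 25–40 kg/m², HbA1c 6–10%, with a 14-day washout of glucose-lowering drugs before dosing. Immunogenicity was a secondary objective.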

[8] = tested on: anti-efpeglenatide antibodies; test: Repeated-dose study: immunogenicity, bridging ELISA; type: in vivo, human; details: the four patients with antibodies at baseline
Procedure, shortened: as §1

GLP‐1 receptor [9] = details: in vitro; compared with other GLP‐1RAs; cited from earlier work
GLP‐1 receptor [10] = details: in vitro; compared with other GLP‐1RAs; cited from earlier work; remark: listed apart in the source
[11] = single s.c. dose 2 μg/kg, geometric mean (%CV)
[12] = single s.c. dose 4 μg/kg, geometric mean (%CV)
[13] = single s.c. dose 8 μg/kg, geometric mean (%CV)
[14] = single s.c. dose 14 μg/kg, geometric mean (%CV)
[15] = single s.c. dose 20 μg/kg, geometric mean (%CV)
[16] = single s.c. dose 40 μg/kg, geometric mean (%CV)
[17] = single s.c. dose 60 μg/kg, geometric mean (%CV)
[18] = single s.c. dose 100 μg/kg, geometric mean (%CV)

Substance: efpeglenatide
- AUC(0–last) [1, 11]: 2913 (19) ng h/mL
- Cmax [1, 11]: 10.4 (11) ng/mL
- tmax ([1]; single s.c. dose 2 μg/kg): 144.00 (72.06–216.76) h
- AUC(0–inf) [1, 12]: 9060 (12) ng h/mL
- AUC(0–last) [1, 12]: 7911 (12) ng h/mL
- Cmax [1, 12]: 25.7 (16) ng/mL
- t1/2 [1, 12]: 144 (10) h
- tmax ([1]; single s.c. dose 4 μg/kg): 72.06 (72.00–216.80) h
- Cmax [1, 13]: 45.1 (5) ng/mL
- t1/2 [1, 13]: 147 (19) h
- tmax ([1]; single s.c. dose 8 μg/kg): 72.06 (72.00–144.00) h
- Cmax [1, 14]: 80.3 (28) ng/mL
- t1/2 [1, 14]: 135 (8) h
- tmax ([1]; single s.c. dose 14 μg/kg): 144.00 (72.00–216.76) h
- Cmax [1, 15]: 102 (6) ng/mL
- t1/2 [1, 15]: 147 (6) h
- tmax ([1]; single s.c. dose 20 μg/kg): 144.00 (72.00–216.78) h
- Cmax [1, 16]: 202 (14) ng/mL
- t1/2 [1, 16]: 141 (10) h
- tmax ([1]; single s.c. dose 40 μg/kg): 144.00 (72.00–216.78) h
- Cmax [1, 17]: 349 (13) ng/mL
- t1/2 [1, 17]: 154 (9) h
- tmax ([1]; single s.c. dose 60 μg/kg): 72.00 (72.00–144.00) h
- Cmax [1, 18]: 643 (12) ng/mL
- t1/2 [1, 18]: 180 (12) h
- tmax ([1]; single s.c. dose 100 μg/kg): 72.00 (72.00–216.90) h
- Accumulation ratio ([2]; 1 mg once weekly s.c., τ 168 h): 3.49 (2.16)
- PTR (peak‐to‐trough ratio) ([2]; 1 mg once weekly s.c.): 1.40 (0.49)
- Accumulation ratio ([2]; 2 mg once weekly s.c., τ 168 h): 3.51 (0.68)
- PTR (peak‐to‐trough ratio) ([2]; 2 mg once weekly s.c.): 1.42 (0.21)
- Accumulation ratio ([2]; 4 mg once weekly s.c., τ 168 h): 3.71 (1.87)
- PTR (peak‐to‐trough ratio) ([2]; 4 mg once weekly s.c.): 1.32 (0.12)
- Accumulation ratio ([2]; 8 mg once monthly s.c., τ 672 h): 1.07 (0.10)
- PTR (peak‐to‐trough ratio) ([2]; 8 mg once monthly s.c.): 10.35 (7.28)
- PTR (peak‐to‐trough ratio) ([2]; 12 mg once monthly s.c.): 5.86 (1.10)
- PTR (peak‐to‐trough ratio) ([2]; 16 mg once monthly s.c.): 12.94 (7.55)
- changes in PPG (patients with T2D [3]): No notable changes
- reductions in FPG from baseline over 2 weeks (patients with T2D [3]; compared with the higher doses, data not shown): smaller than those observed for the higher doses
- LS mean change in HbA1c compared with placebo (patients with T2D [4]; 8 mg once monthly, day 57, P = 0.006): statistically significant LS mean decreases
- LS mean change in HbA1c compared with placebo (patients with T2D [4]; 12 mg once monthly, day 57, P = 0.015): statistically significant LS mean decreases
- LS mean change in HbA1c compared with placebo (patients with T2D [4]; 16 mg once monthly, day 57): not statistically significant
- LS mean change in HbA1c compared with placebo (patients with T2D [4]; all once‐monthly dose groups (8, 12, 16 mg), day 29, P ≤0.047 for all, ANCOVA): significant decreases
- LS mean change in HbA1c compared with placebo (patients with T2D [4]; each once‐weekly dose group (1, 2, 4 mg), day 29, P ≤0.003 for all, ANCOVA): Significant decreases
- LS mean change in HbA1c compared with placebo (patients with T2D [4]; each once‐weekly dose group (1, 2, 4 mg), day 57, P ≤0.021 for all, ANCOVA): Significant decreases
- deaths or serious AEs (patients with T2D [5]): no deaths or serious AEs
- arrhythmia or ECG changes due to QTc prolongation or conduction disorders (patients with T2D [5]; 12‐lead ECG): no signs of arrhythmia or ECG changes
- hypoglycaemia or pancreatitis reported as AEs (patients with T2D [5]; any treatment group): No incidences
- dose-escalation stopping criteria (patients with T2D [6]; 16 mg once monthly cohort, more than three patients with moderate vomiting): reached the predefined stopping criteria for dose escalation
- pancreatic injury (patients with T2D [6]; any patient receiving efpeglenatide, repeated-dose study): no cases of pancreatic injury
- haematological, serum chemistry or urine analysis variables (patients with T2D [6]; any treatment group, repeated-dose study): no significant change from baseline
- development of anti‐efpeglenatide antibodies [7]: No patient
- treatment‐emergent or treatment‐induced antibodies [8]: none
- dissociation from the GLP‐1 receptor (GLP‐1 receptor [9]): faster dissociation
- receptor internalization (GLP‐1 receptor [10]): reduced receptor internalization
